We go through 13 compounds from ChEMBL document CHEMBL4825662 (J Med Chem, 2021).

Data set [1] concerns Human orthopneumovirus. In words: Antiviral activity against Respiratory syncytial virus A2 infected in African green monkey Vero cells by Plaque reduction assay. Format: functional, organism-based. For orientation: Plaques are areas of infected cells; plaque reduction assays count them against a control.
Data set [2] in a line: Cytotoxicity against African green monkey Vero cells by MTT assay. As to conditions: chlorocebus sabaeus. It counts as cell-based. In outline:
(§1)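 Viability was assessed by MTT after culture with compound at 0.01 nM to 100 μM, run in parallel with plaque reduction assays. Values are the average of at least two testing occasions.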
For orientation: Formazan colour is commonly taken as a measure of viable cells.

Data set [3] is described as follows: Cytotoxicity against human HepG2 cells by MTT assay. It counts as cell-based. Put shortly:
as §1

A short description of data set [4]: Protein binding in rat plasma assessed as unbound fraction at 5 uM by LC-MS/MS analysis based equilibrium dialysis method. Format: ADME, cell-free. (In equilibrium dialysis only unbound substance equilibrates across the membrane.)
Data set [5] is described as follows: Protein binding in dog plasma assessed as unbound fraction at 5 uM by LC-MS/MS analysis based equilibrium dialysis method. Format: ADME, cell-free, Canis lupus familiaris.
Data set [6] is described as follows: Protein binding in human plasma assessed as unbound fraction at 5 uM by LC-MS/MS analysis based equilibrium dialysis method. It counts as ADME, cell-free.
A short description of data set [7]: Intrinsic clearance in Sprague-Dawley rat liver microsomes preincubated followed by NADPH addition and measured up to 45 mins by LC-MS/MS analysis. Format: ADME, Microsome.
A short description of data set [8]: Intrinsic clearance in Beagle dog liver microsomes preincubated followed by NADPH addition and measured up to 45 mins by LC-MS/MS analysis. Format: ADME, Canis lupus familiaris, Microsome.
Data set [9] is described as follows: Intrinsic clearance in human liver microsomes preincubated followed by NADPH addition and measured up to 45 mins by LC-MS/MS analysis. Format: ADME, Microsome.
Data set [10] in a line: Thermodynamic solubility in PBS at 1 to 100 uM at pH 7.4 by HPLC-UV method. Format: physicochemical. Particulars: dose 1-100 µM, read-out: Therm_solubility.
Data set [11] is described as follows: Apparent permeability across apical to basolateral side in MDCK-MDR1 cells at 10 uM measured at 60 mins by LC-MS/MS analysis. It counts as ADME, cell-based, Canis lupus familiaris. As to conditions: dog, mdck-mdr1, 1 h, 10 µM.
Data set [12] can be described thus: Efflux ratio of apparent permeability in MDCK-MDR1 cells at 10 uM measured at 60 mins by LC-MS/MS analysis. It counts as ADME, cell-based, Canis lupus familiaris. Particulars: dog, mdck-mdr1, 1 h, 10 µM.
The nature of data set [13]: Cmax in Sprague-Dawley rat at 5 mg/kg, po administered via gavage measured after 0.02 to 24 hrs by tandem liquid chromatography/mass spectrometry. On the set-up: route oral, dose 5 mg/kg, time upper 24 hrs, time lower 0.02 hrs. As to conditions: in vivo. Format: ADME, organism-based. Put shortly: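 Male Sprague–Dawley rats weighing 200–250 g, 3 per route, were used. The i.v. bolus was 1 mg/kg at 1 mg/mL in 40:60 dimethylacetamide/saline. Oral gavage doses were 5 or 10 mg/kg at 5 mg/mL in 1% methyl cellulose with 0.1% Tween 80. Heparinized blood was taken at 0.02–24 h (ten time points). Plasma was analyzed by LC-MS/MS after acetonitrile precipitation.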

Data set [14] can be described thus: Clearance in Sprague-Dawley rat at 1 mg/kg, iv administered […] measured after 0.02 to 24 hrs by tandem liquid chromatography/mass spectrometry. Format: ADME, organism-based. Particulars: in vivo, time 0.02-24 hrs.
The nature of data set [15]: Volume of distribution at steady state in Sprague-Dawley rat at 1 mg/kg, iv administered […] measured after 0.02 to 24 hrs by tandem liquid chromatography/mass spectrometry. As to conditions: in vivo, time 0.02-24 hrs, read-out: Vdss. It counts as ADME, organism-based. In outline: (§2)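 Male Sprague–Dawley rats (200–250 g), 3 per route. IV bolus at 1 mg/kg, 1 mg/mL in 40:60 dimethylacetamide/saline; oral gavage at 5 or 10 mg/kg, 5 mg/mL in 1% methyl cellulose, 0.1% Tween 80 in water. Serial blood at 0.02–24 h (ten points) into heparin, spun at 4 °C, plasma frozen; acetonitrile protein precipitation, ESI LC-MS/MS with matrix curve and internal standards.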

Data set [16] is described as follows: Oral bioavailability in Sprague-Dawley rat at 10 mg/kg administered via gavage measured after 0.02 to 24 hrs by tandem liquid chromatography/mass spectrometry. It counts as ADME, organism-based. As to conditions: in vivo, time 0.02-24 hrs. Put shortly: as §2
The subject of data set [17] is Human orthopneumovirus. Description: Antiviral activity against Respiratory syncytial virus A2 infected in human Hep2 cells by Plaque reduction assay. It counts as functional, organism-based. As to conditions: A2, HEp-2. Put shortly: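 Hep2 cells were infected with RSV strain A2 in the presence of compound. Plaques were detected by immunostaining after 48 h. Values are the average of at least two testing occasions.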

Data set [18] is described as follows: Cytotoxicity against human Hep2 cells. Format: cell-based. Particulars: HEp-2 cells. In outline: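 Hep2 cells were cultured in parallel with the plaque assays at compound concentrations of 0.01 nM to 100 μM. Viability was read by MTT, CellTox green or CellTiter-Glo.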
The nature of data set [19]: Apparent permeability across basolateral side to apical side in MDCK-MDR1 cells at 10 uM measured at 60 mins by LC-MS/MS analysis. It counts as ADME, cell-based, Canis lupus familiaris. As to conditions: dog.

Values after ≈ are worked out from the molar mass of the structure shown.

As usually defined, the EC50 is the concentration needed to bring the measured effect to its halfway point. A word on the CC50: it is the concentration that lowers cell viability or growth by half. Consider `CC(C)CCn1c(CN2C(=O)C3(CC3)Oc3ccccc32)nc2cc(CN)ccc21`, for which, in data set [1], it took 1.7 µM to reach a half-maximal effect (EC50). This compound yielded a CC50 in data set [2] of 22.7 µM.
The compound `CS(=O)(=O)c1ccc2c(c1)nc(CN1C(=O)C3(CC3)c3ccc(F)cc31)n2CCCC(F)(F)F` showed an EC50 in [1] of 3.64 µM. The CC50 in data set [3] was over 25 µM.
In general, fraction unbound refers to the share of the substance not bound to proteins or other matrix. A word on the Cmax: it is the highest concentration seen after dosing. In general, bioavailability refers to dose-corrected exposure relative to a reference, in per cent. With `CC(C)CCn1c(CN2C(=O)C3(CC3)c3cccc(F)c32)nc2cc(CN)ccc21`, the EC50 in data set [1] was determined as 0.0408 µM. Besides, in [2], half-maximal cytotoxicity (CC50) was put at 31.1 µM. For the same compound, the fraction unbound at 5 µM in [4] was determined as 0.104; in [5] it was 0.147; in [6], 0.42. Besides, the Microsomal intrinsic clearance in data set [7] turned out to be 37.8 µL/min. This compound yielded an intrinsic clearance in data set [8] of 2.23 µL/min. Also, in data set [9], the “intrinsic clearance (CLint)” value was 7 µL/min. Moreover, the solubility thermodynamic in data set [10] turned out to be 1230 µM (≈ 500 µg/mL). Also, the Papp in data set [11] is recorded as 0.19 10^-6 cm/s. In addition, in data set [12], the Ratio amounted to 227. The compound also came in with a Cmax in data set [13] of 31.3 ng/mL. The compound further yielded a clearance in data set [14] of 108 mL/min/kg. Moreover, in data set [15], the Vd was determined as 11.9 L/kg. In [16], this compound gave a bioavailability of 8.8%.
As to `CC(C)CCn1c(CN2C(=O)C3(CC3)c3cc(Cl)ccc32)nc2cc(CN)ccc21`, the EC50 in data set [1] was found to be 0.0254 µM. Half-maximal cytotoxicity in data set [2] (CC50) was put at 0.71 µM.
As to `CC(=O)NCc1ccc2c(c1)nc(CN1C(=O)C3(CC3)c3ccc(F)cc31)n2CCCC(F)(F)F`, the EC50 in data set [17] came out at 0.107 µM. Further, the CC50 in [18] was over 20 µM.
In data set [1], `CC(C)CCn1c(CN2C(=O)C3(CC3)c3ccc(Cl)cc32)nc2cc(CN)ccc21` displayed an EC50 of 0.0067 µM. Moreover, the CC50 in data set [2] turned out to be 4.5 µM.
For `CC(C)CCn1c(CN2C(=O)C3(CCCC3)Cc3ccccc32)nc2cc(CN)ccc21`, in that order: 14 µM and 11.5 µM.
Turning to `NC(=O)c1ccc2c(c1)nc(CN1C(=O)C3(CC3)c3ccc(F)cc31)n2CCCC(F)(F)F`, it took 0.0137 µM to reach a half-maximal effect in data set [17] (EC50). Also, the CC50 in [18] is over 20 µM.
`CC(C)CCn1c(CN2C(=O)C3(CC3)c3c(Cl)cccc32)nc2cc(CN)ccc21`: in data set [1], the EC50 came out at 0.181 µM. The compound also came in with a CC50 in [2] of 5.2 µM.
Consider `O=C1N(Cc2nc3ccccc3n2CCCC(F)(F)F)c2cc(F)ccc2C12CC2`, for which the EC50 in [1] amounted to 0.0179 µM. The compound also registered a CC50 in data set [2] of over 25 µM.
As a reminder, the Papp B→A is how fast a substance crosses the layer from the basolateral side. In data set [1], `O=C1N(Cc2nc3cc(Cl)ccc3n2CCCC(F)(F)F)c2cc(F)ccc2C12CC2` came in with an EC50 of 0.0054 µM. Also, the CC50 in data set [2] is over 25 µM. This compound also had a Microsomal intrinsic clearance in data set [7] of 71.3 µL/min. The same compound had an intrinsic clearance in data set [8] of 328 µL/min. The “intrinsic clearance (CLint)” value in data set [9] is 177 µL/min. Moreover, the Papp B→A at 1 h, 10 µM in data set [19] turned out to be 0.14 ×10⁻⁶ cm/s.
Take `N#Cc1ccc2c(c1)nc(CN1C(=O)C3(CC3)c3ccc(F)cc31)n2CCCC(F)(F)F`: the EC50 in data set [1] is 0.444 µM. The compound also yielded a CC50 in data set [3] of 23.7 µM.
`CC(C)CCn1c(CN2C(=O)C3(CC3)Cc3ccccc32)nc2cc(CN)ccc21` came in with an EC50 in [1] of 3.4 µM. For the same compound, it took 33.4 µM to reach half-maximal cytotoxicity in data set [2] (CC50).
